Experimental data reported in publication PMC3778312 (British Journal of Cancer, 2013).

Assay: Phase 1 safety monitoring of PX-866 with docetaxel
Type: in vivo, human
Outline: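 Open-label dose escalation in cohorts of 6–9 patients at 4, 6 or 8 mg oral daily test compound plus docetaxel 75 mg m−2 IV every 21 days, with dexamethasone premedication. All patients receiving ≥1 dose had vital signs, labs and exams; AEs were graded by NCI CTCAE v4.02. DLTs included related grade ≥3 events, febrile grade 3/4 neutropenia, platelets <25 000 per μl and ANC <500 per μl for >7 days.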

With `C=CCN(/C=C1/C(=O)O[C@H](COC)[C@@]2(C)C1=C(O)C(=O)C1=C2[C@H](OC(C)=O)C[C@]2(C)C(=O)CC[C@@H]12)CC=C` [PX-866] the “patients requiring PX-866 dose reductions” value (4 out of 43, all in the 8 mg cohort, vomiting and/or diarrhoea) was 9%, the “Treatment-emergent AE: Alopecia” value (PX-866 4 mg + docetaxel, N=10) was 2 (20) N (%) and the “Treatment-emergent AE: Anaemia” value (PX-866 4 mg + docetaxel, N=10) was 2 (20) N (%). For the same compound, the “Treatment-emergent AE: Arthralgia” value (PX-866 4 mg + docetaxel, N=10) was 0 (0) N (%), the “Treatment-emergent AE: Asthenia” value (PX-866 4 mg + docetaxel, N=10) was 1 (10) N (%) and the “Treatment-emergent AE: Bone pain” value (PX-866 4 mg + docetaxel, N=10) was 0 (0) N (%). For the same compound, the “Treatment-emergent AE: Cough” value (PX-866 4 mg + docetaxel, N=10) was 2 (20) N (%), the “Treatment-emergent AE: Decreased appetite” value (PX-866 4 mg + docetaxel, N=10) was 1 (10) N (%) and the “Treatment-emergent AE: Dehydration” value (PX-866 4 mg + docetaxel, N=10) was 3 (30) N (%). For the same compound, the “Treatment-emergent AE: Diarrhoea” value (PX-866 4 mg + docetaxel, N=10) was 7 (70) N (%), the “Treatment-emergent AE: Dizziness” value (PX-866 4 mg + docetaxel, N=10) was 1 (10) N (%) and the “Treatment-emergent AE: Dysgeusia” value (PX-866 4 mg + docetaxel, N=10) was 2 (20) N (%). For the same compound, the “Treatment-emergent AE: Epistaxis” value (PX-866 4 mg + docetaxel, N=10) was 1 (10) N (%), the “Treatment-emergent AE: Fatigue” value (PX-866 4 mg + docetaxel, N=10) was 6 (60) N (%) and the “Treatment-emergent AE: Hypokalemia” value (PX-866 4 mg + docetaxel, N=10) was 2 (20) N (%). The “Treatment-emergent AE: Nausea” value (PX-866 4 mg + docetaxel, N=10) was 5 (50) N (%), the “Treatment-emergent AE: Neutropenia” value (PX-866 4 mg + docetaxel, N=10) was 6 (60) N (%) and the “Treatment-emergent AE: Oedema peripheral” value (PX-866 4 mg + docetaxel, N=10) was 4 (40) N (%). For the same compound, the “Treatment-emergent AE: Oropharyngeal pain” value (PX-866 4 mg + docetaxel, N=10) was 1 (10) N (%), the “Treatment-emergent AE: Pyrexia” value (PX-866 4 mg + docetaxel, N=10) was 1 (10) N (%) and the “Treatment-emergent AE: Stomatitis” value (PX-866 4 mg + docetaxel, N=10) was 1 (10) N (%). The “Treatment-emergent AE: Vomiting” value (PX-866 4 mg + docetaxel, N=10) was 3 (30) N (%), the “Treatment-emergent AEs, frequency by severity: Grade 1” value (PX-866 4 mg + docetaxel, N=10) was 32 (56) N (%) and the “Treatment-emergent AEs, frequency by severity: Grade 2” value (PX-866 4 mg + docetaxel, N=10) was 10 (18) N (%). For the same compound, the “Treatment-emergent AEs, frequency by severity: Grade 3” value (PX-866 4 mg + docetaxel, N=10) was 8 (14) N (%), the “Treatment-emergent AEs, frequency by severity: Grade 4” value (PX-866 4 mg + docetaxel, N=10) was 7 (12) N (%) and the “Treatment-emergent AEs, frequency by severity: Grade 5” value (PX-866 4 mg + docetaxel, N=10) was 0 (0) N (%). For the same compound, the “Treatment-emergent AE: Alopecia” value (PX-866 6 mg + docetaxel, N=10) was 6 (60) N (%), the “Treatment-emergent AE: Anaemia” value (PX-866 6 mg + docetaxel, N=10) was 2 (20) N (%) and the “Treatment-emergent AE: Arthralgia” value (PX-866 6 mg + docetaxel, N=10) was 2 (20) N (%). For the same compound, the “Treatment-emergent AE: Asthenia” value (PX-866 6 mg + docetaxel, N=10) was 4 (40) N (%), the “Treatment-emergent AE: Bone pain” value (PX-866 6 mg + docetaxel, N=10) was 4 (40) N (%) and the “Treatment-emergent AE: Constipation” value (PX-866 6 mg + docetaxel, N=10) was 3 (30) N (%). The “Treatment-emergent AE: Cough” value (PX-866 6 mg + docetaxel, N=10) was 5 (50) N (%), the “Treatment-emergent AE: Decreased appetite” value (PX-866 6 mg + docetaxel, N=10) was 4 (40) N (%) and the “Treatment-emergent AE: Dehydration” value (PX-866 6 mg + docetaxel, N=10) was 1 (10) N (%). For the same compound, the “Treatment-emergent AE: Diarrhoea” value (PX-866 6 mg + docetaxel, N=10) was 8 (80) N (%), the “Treatment-emergent AE: Dizziness” value (PX-866 6 mg + docetaxel, N=10) was 2 (20) N (%) and the “Treatment-emergent AE: Dysgeusia” value (PX-866 6 mg + docetaxel, N=10) was 3 (30) N (%). For the same compound, the “Treatment-emergent AE: Epistaxis” value (PX-866 6 mg + docetaxel, N=10) was 2 (20) N (%), the “Treatment-emergent AE: Fatigue” value (PX-866 6 mg + docetaxel, N=10) was 7 (70) N (%) and the “Treatment-emergent AE: Hypokalemia” value (PX-866 6 mg + docetaxel, N=10) was 1 (10) N (%). The “Treatment-emergent AE: Nausea” value (PX-866 6 mg + docetaxel, N=10) was 4 (40) N (%), the “Treatment-emergent AE: Neutropenia” value (PX-866 6 mg + docetaxel, N=10) was 5 (50) N (%) and the “Treatment-emergent AE: Oedema peripheral” value (PX-866 6 mg + docetaxel, N=10) was 6 (60) N (%). For the same compound, the “Treatment-emergent AE: Oropharyngeal pain” value (PX-866 6 mg + docetaxel, N=10) was 1 (10) N (%), the “Treatment-emergent AE: Pyrexia” value (PX-866 6 mg + docetaxel, N=10) was 4 (40) N (%) and the “Treatment-emergent AE: Stomatitis” value (PX-866 6 mg + docetaxel, N=10) was 4 (40) N (%). For the same compound, the “Treatment-emergent AE: Vomiting” value (PX-866 6 mg + docetaxel, N=10) was 5 (50) N (%), the “Treatment-emergent AEs, frequency by severity: Grade 1” value (PX-866 6 mg + docetaxel, N=10) was 36 (49) N (%) and the “Treatment-emergent AEs, frequency by severity: Grade 2” value (PX-866 6 mg + docetaxel, N=10) was 30 (41) N (%). The “Treatment-emergent AEs, frequency by severity: Grade 3” value (PX-866 6 mg + docetaxel, N=10) was 5 (7) N (%), the “Treatment-emergent AEs, frequency by severity: Grade 4” value (PX-866 6 mg + docetaxel, N=10) was 3 (4) N (%) and the “Treatment-emergent AEs, frequency by severity: Grade 5” value (PX-866 6 mg + docetaxel, N=10) was 0 (0) N (%). For the same compound, the “Treatment-emergent AE: Alopecia” value (PX-866 8 mg + docetaxel, N=23) was 4 (17) N (%), the “Treatment-emergent AE: Anaemia” value (PX-866 8 mg + docetaxel, N=23) was 9 (39) N (%) and the “Treatment-emergent AE: Arthralgia” value (PX-866 8 mg + docetaxel, N=23) was 5 (22) N (%). The “Treatment-emergent AE: Asthenia” value (PX-866 8 mg + docetaxel, N=23) was 6 (26) N (%), the “Treatment-emergent AE: Bone pain” value (PX-866 8 mg + docetaxel, N=23) was 5 (22) N (%) and the “Treatment-emergent AE: Constipation” value (PX-866 8 mg + docetaxel, N=23) was 8 (35) N (%). The “Treatment-emergent AE: Cough” value (PX-866 8 mg + docetaxel, N=23) was 3 (13) N (%), the “Treatment-emergent AE: Decreased appetite” value (PX-866 8 mg + docetaxel, N=23) was 10 (44) N (%) and the “Treatment-emergent AE: Dehydration” value (PX-866 8 mg + docetaxel, N=23) was 11 (48) N (%). The “Treatment-emergent AE: Diarrhoea” value (PX-866 8 mg + docetaxel, N=23) was 18 (78) N (%), the “Treatment-emergent AE: Dizziness” value (PX-866 8 mg + docetaxel, N=23) was 4 (17) N (%) and the “Treatment-emergent AE: Dysgeusia” value (PX-866 8 mg + docetaxel, N=23) was 3 (13) N (%). The “Treatment-emergent AE: Epistaxis” value (PX-866 8 mg + docetaxel, N=23) was 4 (17) N (%), the “Treatment-emergent AE: Fatigue” value (PX-866 8 mg + docetaxel, N=23) was 13 (57) N (%) and the “Treatment-emergent AE: Hypokalemia” value (PX-866 8 mg + docetaxel, N=23) was 6 (26) N (%). For the same compound, the “Treatment-emergent AE: Nausea” value (PX-866 8 mg + docetaxel, N=23) was 16 (70) N (%).
